# From PubChem
# The list is not random: actives were taken first. Their share in the collection is about 2.5%.
# H9c2 TAG inh = reduces triacylglycerol accumulation in H9c2 cells | Nile Red lipid (TAG) fluorescence; cells loaded with 200 µM oleic acid | inhibition, % at 12.5 µM | 0.66% of 230,000 active | AID 651582;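 active = pattern-corrected inhibition of lipid staining of at least 50% with the nuclear-stain viability signal not falling by more than 50%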
# SMARCA2 act = activators of SMARCA2 function | MG213 cells, MMTV-luciferase reporter, dexamethasone, overnight | activation, % at 9.1 µM | 1% of 370,000 active; in the data active = activation above about 7.8%
# Vif inh = HIV Vif inhibition | AID 602346 | inhibition, % at 7.49 µM | 0.35% of 340,000 active | HEK293T cells, Vif self-association by quenched fluorescence, imaging, 24 h; in the data active = inhibition above about 50%, passing the limit was not always enough
# SR-BI HDL uptake = inhibitors of mouse SR-BI mediated HDL lipid uptake. Q61009. ldlA[mSR-BI] CHO cells, DiI-HDL uptake fluorescence, 3 h. inhibition, % at 12.5 µM. 0.96% of 320,000 active. AID 488896;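 active = mean replicate inhibition of at least 70% and a set share of replicates each scoring 70 or more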
# Target sequence (Q61009 whole entry, looked up): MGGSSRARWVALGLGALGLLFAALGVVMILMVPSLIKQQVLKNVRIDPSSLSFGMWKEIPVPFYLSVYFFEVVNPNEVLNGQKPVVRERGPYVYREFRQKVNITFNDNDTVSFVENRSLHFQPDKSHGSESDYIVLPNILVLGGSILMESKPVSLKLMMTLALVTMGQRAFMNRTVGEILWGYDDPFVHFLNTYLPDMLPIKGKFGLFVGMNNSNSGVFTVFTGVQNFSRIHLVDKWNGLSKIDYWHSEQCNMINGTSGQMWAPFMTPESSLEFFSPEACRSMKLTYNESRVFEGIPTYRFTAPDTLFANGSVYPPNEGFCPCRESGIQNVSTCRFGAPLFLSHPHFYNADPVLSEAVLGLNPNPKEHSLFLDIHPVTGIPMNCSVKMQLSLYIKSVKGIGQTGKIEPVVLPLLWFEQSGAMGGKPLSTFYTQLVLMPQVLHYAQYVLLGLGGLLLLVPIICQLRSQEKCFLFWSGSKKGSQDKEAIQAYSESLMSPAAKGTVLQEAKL
# SR-BI uptake up = enhances SR-BI lipid uptake from DiI-HDL. AID 504775. activation, % at 12.5 µM. 0.096% of 320,000 active. CHO ldlA[mSR-BI] cells, DiI-HDL uptake fluorescence, 3 h; 100 = double the neutral-control signal;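 active = mean replicate activation of at least 60% and every replicate at or above 60%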
#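 Test system: SR-BI-overexpressing, LDLR-lacking CHO cells; Also added: labelled HDL, 10 µg/mL; Measured by: bottom-read cell fluorescence after medium removal, ex 550/em 595 nm; Timing: 3 h uptake period with compound, 37 °C; Buffer or medium: F12, 0.5% BSA, 25 mM HEPES; Doses: single compound concentration, delivered by pin transfer.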
# A number is an active result; . = inactive; / = no result shown; ! = a repeat was not active.
SMILES,H9c2 TAG inh,SMARCA2 act,Vif inh,SR-BI HDL uptake,SR-BI uptake up
CCOc1c(Cl)cc(CNc2ccc(N3CCCC3)cc2)cc1OC,60,.,.,.,.
CSc1ccccc1OCc1cc(C(=O)NCCn2nc(C)cc2C)no1,.,.,.,72,.
Cc1ccc(-c2cc(-c3ccc(C)cc3O)[nH]n2)cc1,/,.,.,100,.
CN(C)c1nc(C=C(C#N)C#N)c(Cl)n1-c1ccc(F)cc1,.,.,105,.,.
CC(C)CN1C(=O)C[C@@]2(C(=O)N(C)c3ccc(NC(=O)C(F)(F)F)cc32)C1c1ccccc1 (stereo partly specified),/,.,/,/,/
N#Cc1ccc2nc(-c3ccc(CN4CCC(n5cc(-c6ccccc6)[nH]c5=O)CC4)cc3)c(-c3ccccc3)nc2c1,/,.,/,/,/
Fc1ccc(NC(=S)N/N=C/c2ccc(F)c(F)c2)c(F)c1,/,.,110,.,.
COc1ccc(CCNC(=O)C(CCC(N)=O)NS(=O)(=O)c2ccc(Cl)cc2)cc1OC (stereo unspecified),/,.,.,.,.
O=C(Nc1cccnc1)c1cc(-c2ccc(Br)cc2)nc2ccccc12,/,.,.,87,.
Cc1cc(Nc2cccc([N+](=O)[O-])c2)cc(=O)n1-c1cccc([N+](=O)[O-])c1,/,.,/,/,/
O=C(NN=C(Cc1ccccc1)Cc1ccccc1)c1ccc(F)cc1,.,.,/,.,.
CCCCCC(=O)Nc1nc(C)c(-c2csc(Nc3ccccc3OCC)n2)s1,/,.,.,.,.
CCCn1nnc(NC(=O)c2ccccc2Cl)n1,/,.,/,.,.
COC(=O)c1cc(-c2cccc(C(C)C)c2)c(=O)n2c1CCC2,/,.,/,/,/
Cc1sc(N/N=C/c2cccs2)nc1-c1ccccc1,/,.,.,72.6,.
O=C(Cc1sc(Nc2ccccc2)nc1-c1ccccc1)NCc1ccccc1,.,.,98,.,.
C=CS(=O)(=O)N(C(=C)C(=O)OC)S(C)(=O)=O,/,.,/,/,/
CCc1nc(NC(=O)Cc2csc(C)n2)sc1C(=O)OC,/,.,.,.,.
CC1CCN(CCCNC(=O)c2ccc3c(=O)n(CCc4ccccc4)c(=O)[nH]c3c2)CC1,.,.,52,.,.
CCN(CC(=O)Nc1c(F)cccc1F)C(=O)c1cc(C)nc2ccccc12,.,.,.,.,.
COc1ccc(-c2cc(C#N)nc(Oc3ccc(Cl)cc3)n2)cc1,.,.,.,.,.
COc1ccc(-c2cc(=O)[nH][nH]2)cc1,.,.,.,.,.
O=C1CCC/C(=N/Nc2ccc(Cl)cc2)C1,.,.,.,80,.
COc1cc(/C=C2\SC(=Nc3ccc(O)cc3)NC2=O)cc(OC)c1OC,/,.,/,/,/
Cc1[nH]c2c(C)cccc2c1CCNC(=O)c1ccc2c(c1[N+](=O)[O-])C(=O)c1ccccc1C2=O,51.5,.,.,.,.
SMILES,H9c2 TAG inh,SMARCA2 act,Vif inh,SR-BI HDL uptake,SR-BI uptake up
CC(=O)c1cccc(NC(=O)c2ccc3ccccc3c2)c1,/,.,.,71.5,.
C/C(CS(=O)(=O)c1ccc(Cl)cc1)=N/NC(N)=S,.,.,.,.,.
CC(C)(C)S(=O)(=O)N1Cc2cc(CO)ccc2[C@H]1CCO,/,.,/,/,/
CCCOc1cccc(-c2cc(C(=O)NN)c3ccccc3n2)c1,/,.,.,84,.
Cc1ccccc1OCc1n(CC(=O)OC2CC(C)CCC2C(C)C)c2ccccc2[n+]1C (stereo unspecified),76!,.,.,.,.
C[C@H]1COc2cc(NCCCN3CCOCC3)ccc2S(=O)(=O)N1,/,.,/,/,/
C=C1C(=O)[C@]23C[C@H]1CCC2[C@]1(C)CCC[C@@](C)(C(=O)O)C1C[C@@H]3O (stereo partly specified),/,.,.,/,/
O=C(c1cc(-c2ccncc2)nc2ccccc12)N1CCN(Cc2ccccc2)CC1,.,.,51,.,.
COc1ccc2cc(-c3cc(C(=O)OCC(=O)Nc4c(C)n(C)n(-c5ccccc5)c4=O)c4ccccc4n3)ccc2c1,/,.,.,76,.
COc1ccc(O)c(C(=O)c2coc(=N)c(C(=O)Nc3ccc(SC(F)F)cc3)c2)c1,.,.,.,76,.
Cc1nc2ccccc2cc1C(=O)N/N=C/c1cccc([N+](=O)[O-])c1,/,.,/,.,.
CCOc1cccc(C=NNc2nc(=O)cc(C(=O)OC)s2)c1O,/,.,/,/,/
CCCCCCCCN1C(=O)[C@@H](CC(=O)N2CCN(C(=O)C3CC3)CC2)C[C@@]2(C(=O)OC)C1=C[C@H](C1CCCC1)O[C@@H]2C,/,.,/,/,/
CCCCc1cc(=O)oc2c(C)c(OCC(=O)N3CCCC3)ccc12,.,.,.,76,.
c1ccc2sc(NCC3CCCO3)nc2c1 (stereo unspecified),.,.,.,.,.
COc1ccc([N+](=O)[O-])cc1NC(=O)C(C)N1CCN(C(=O)c2ccco2)CC1 (stereo unspecified),.,.,.,72,.
COc1ccccc1CCC(=O)Nc1cc(S(=O)(=O)N2CCOCC2)ccc1N1CCCC1,.,.,.,.,.
CCC(=O)N1CCN(c2ccc(NC(=O)c3ccc([N+](=O)[O-])o3)cc2Cl)CC1,.,.,66,.,.
COc1ccc2c(c1)[C@@H](NC(=O)c1ccncc1)[C@H](C)[C@H]2c1ccccc1,/,.,/,/,/
Oc1cc(NCCN2CCOCC2)cc2cccnc12,74,.,.,.,.
N/C(CS(=O)(=O)c1ccccn1)=N\OC(=O)c1ccc(Cl)cc1,.,.,.,.,.
CCCNC(=O)C1(C)CCCN(C(=O)/C=C/c2ccccc2)C1 (stereo unspecified),.,.,.,/,/
Cc1cccc(C)c1OCC(=O)Nc1cccc(C(=O)O)c1,.,7.9,.,.,.
COCCCNc1nc2c(c(=O)[nH]c(=O)n2C)n1CCCc1ccccc1,.,7.9,.,.,.
CC(C)(C)C1CCC(CN2C(Nc3ccccc3)=NC[C@@H]2Cc2ccccc2)CC1 (stereo partly specified),113,.,.,.,.
SMILES,H9c2 TAG inh,SMARCA2 act,Vif inh,SR-BI HDL uptake,SR-BI uptake up
COc1ccc2nc(N3C(=O)C(O)=C(C(=O)c4ccco4)C3c3ccccc3OC)sc2c1 (stereo unspecified),/,.,82,.,.
CCN1CCN(Cc2ccc(NC(=O)c3ccc(C)c(NC(=O)c4c[nH]c5cc(C(F)(F)F)ccc5c4=O)c3)cc2C(F)(F)F)CC1,139,.,.,.,.
CN(CC(=O)Nc1ccccc1C(F)(F)F)C(=O)CSCc1ccccc1,.,.,.,.,.
CCN(CC)c1ccc(/C=N/N2CCN(c3ccccc3OC)CC2)cc1,/,.,.,81,.
Cc1cccc(Nc2nc(N)nc(CCl)n2)c1,.,.,142,.,.
C/C(=N\NC(=S)Nc1ccccc1C)C1Cc2ccccc2C(=O)O1 (stereo unspecified),.,.,.,.,.
COc1cc(/C=N/NC(=O)c2cccs2)ccc1OCc1ccccc1,/,.,.,.,.
Fc1ccc(-c2cc(-c3nnc4sc(-c5ccco5)nn34)[nH]n2)cc1,/,.,/,/,/
